18 molecules from ChEMBL document CHEMBL3400137, “Glycyrrhizic acid derivatives as influenza A/H1N1 virus inhibitors” (Bioorg Med Chem Lett, 2015) can be followed below.

Data set [1] can be described thus: Selectivity index, CTD50 for MDCK cells to EC50 for influenza A virus (A/California/07/09(H1N1)) pdm09 infected in MDCK cells. Format: toxicity, cell-based. The conditions noted are these: dog; for selectivity ratio: read-out: Selectivity Index; for Selectivity Index: mdck.
Data set [2] is described as follows: Antiviral activity against influenza A virus (A/California/07/09(H1N1)) pdm09 infected in MDCK cells assessed as decrease in virus titer by hemagglutination assay in presence of 1% suspension of chicken erythrocytes. It is filed as functional, Influenza A virus (A/California/07/2009(H1N1)). As to conditions: read-out: CD50 (the source's name). In outline:
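MDCK cells were pre-treated for 1 h at 37 °C with serial twofold compound dilutions in MEM containing 2 mM arginine, 2 mM glutamine and 2 μg/mL trypsin, then infected. Untreated infected cells served as control. Virus yield in the supernatant was read by end-point dilution hemagglutination. ED50 was the concentration giving a two-fold drop in virus production versus control. Values are means.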

For a further data set, the system named is MDCK. Put plainly: Cytotoxicity against MDCK cells assessed as reduction in cell viability after 48 hrs by MTT assay. Format: cell-based, Canis lupus familiaris. In short, it runs like this: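 Compounds were taken from 5 mg/mL DMSO stocks and diluted twofold in MEM. They were applied to washed, serum-free MDCK monolayers (grown in MEM with 5% fetal calf serum) for 48 h at 37 °C. Cells were then PBS-washed and given 0.5 mg/mL MTT for 60 min at 37 °C in 5% CO2. Formazan was dissolved in DMSO and read at 535 nm. CTD50 was estimated from these readings. Values are means.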
A general note: Tetrazolium assays rely on reduction of a dye to a coloured formazan, in cell work by metabolically active cells.

Consider `COC(=O)[C@H](Cc1ccccc1)NC(=O)[C@H]1O[C@@H](O[C@H]2[C@H](O[C@H]3CC[C@]4(C)[C@H]5C(=O)C=C6[C@@H]7C[C@@](C)(C(=O)N[C@@H](Cc8ccccc8)C(=O)OC)CC[C@]7(C)CC[C@@]6(C)[C@]5(C)CC[C@H]4C3(C)C)O[C@H](C(=O)N[C@@H](Cc3ccccc3)C(=O)OC)[C@@H](O)[C@@H]2O)[C@H](O)[C@@H](O)[C@@H]1O`, for which, in data set [1], the selectivity ratio came out at 28. In addition, the CC50 in data set [2] (Influenza A virus, pdm09, MDCK) turned out to be 133 µM.

Consider `COC(=O)[C@H](Cc1ccc(O)cc1)NC(=O)[C@H]1O[C@@H](O[C@H]2[C@H](O[C@H]3CC[C@]4(C)[C@H]5C(=O)C=C6[C@@H]7C[C@@](C)(C(=O)N[C@@H](Cc8ccc(O)cc8)C(=O)OC)CC[C@]7(C)CC[C@@]6(C)[C@]5(C)CC[C@H]4C3(C)C)O[C@H](C(=O)N[C@@H](Cc3ccc(O)cc3)C(=O)OC)[C@@H](O)[C@@H]2O)[C@H](O)[C@@H](O)[C@@H]1O`, for which, in data set [1], the selectivity ratio was found to be 18. Further, the CC50 in data set [2] (Influenza A virus, pdm09, MDCK) is 160 µM.

Regarding `CC[C@H](C)[C@H](NC(=O)[C@H]1O[C@@H](O[C@H]2[C@H](O[C@H]3CC[C@]4(C)[C@H]5C(=O)C=C6[C@@H]7C[C@@](C)(C(=O)N[C@H](C(=O)OC)[C@@H](C)CC)CC[C@]7(C)CC[C@@]6(C)[C@]5(C)CC[C@H]4C3(C)C)O[C@H](C(=O)N[C@H](C(=O)OC)[C@@H](C)CC)[C@@H](O)[C@@H]2O)[C@H](O)[C@@H](O)[C@@H]1O)C(=O)OC`, the selectivity ratio in data set [1] was determined as 6. Moreover, the CC50 in data set [2] (Influenza A virus, pdm09, MDCK) was 16.4 µM.

Regarding `COC(=O)[C@H](Cc1ccccc1)NC(=O)[C@H]1O[C@@H](O[C@H]2[C@H](O[C@H]3CC[C@]4(C)[C@H]5C(=O)C=C6[C@@H]7C[C@@](C)(C(=O)O)CC[C@]7(C)CC[C@@]6(C)[C@]5(C)CC[C@H]4C3(C)C)O[C@H](C(=O)N[C@@H](Cc3ccccc3)C(=O)OC)[C@@H](O)[C@@H]2O)[C@H](O)[C@@H](O)[C@@H]1O`, the selectivity ratio in data set [1] is 61. Moreover, in data set [2] (Influenza A virus, pdm09, MDCK), the CC50 stood at 262 µM.

With `COC(=O)[C@H](Cc1ccc(O)cc1)NC(=O)[C@H]1O[C@@H](O[C@H]2[C@H](O[C@H]3CC[C@]4(C)[C@H]5C(=O)C=C6[C@@H]7C[C@@](C)(C(=O)O)CC[C@]7(C)CC[C@@]6(C)[C@]5(C)CC[C@H]4C3(C)C)O[C@H](C(=O)N[C@@H](Cc3ccc(O)cc3)C(=O)OC)[C@@H](O)[C@@H]2O)[C@H](O)[C@@H](O)[C@@H]1O`, the selectivity ratio in data set [1] is 38. Further, the CC50 in data set [2] (Influenza A virus, pdm09, MDCK) turned out to be 255 µM.

Turning to `COC(=O)[C@@H](NC(=O)[C@H]1O[C@@H](O[C@H]2[C@H](O[C@H]3CC[C@]4(C)[C@H]5C(=O)C=C6[C@@H]7C[C@@](C)(C(=O)O)CC[C@]7(C)CC[C@@]6(C)[C@]5(C)CC[C@H]4C3(C)C)O[C@H](C(=O)N[C@H](C(=O)OC)C(C)C)[C@@H](O)[C@@H]2O)[C@H](O)[C@@H](O)[C@@H]1O)C(C)C`, the selectivity ratio in data set [1] came to 5. Also, the CC50 in data set [2] (Influenza A virus, pdm09, MDCK) was 29.1 µM.

For the molecule `COC(=O)[C@H](Cc1c[nH]cn1)NC(=O)[C@H]1O[C@@H](O[C@H]2[C@H](O[C@H]3CC[C@]4(C)[C@H]5C(=O)C=C6[C@@H]7C[C@@](C)(C(=O)O)CC[C@]7(C)CC[C@@]6(C)[C@]5(C)CC[C@H]4C3(C)C)O[C@H](C(=O)N[C@@H](Cc3c[nH]cn3)C(=O)OC)[C@@H](O)[C@@H]2O)[C@H](O)[C@@H](O)[C@@H]1O`, the selectivity ratio in data set [1] was determined as 15. In addition, the CC50 in data set [2] (Influenza A virus, pdm09, MDCK) amounted to 298 µM.

Take `COC(=O)C[C@H](NC(=O)[C@H]1O[C@@H](O[C@H]2[C@H](O[C@H]3CC[C@]4(C)[C@H]5C(=O)C=C6[C@@H]7C[C@@](C)(C(=O)O)CC[C@]7(C)CC[C@@]6(C)[C@]5(C)CC[C@H]4C3(C)C)O[C@H](C(=O)N[C@@H](CC(=O)OC)C(=O)OC)[C@@H](O)[C@@H]2O)[C@H](O)[C@@H](O)[C@@H]1O)C(=O)OC`: in data set [1], the selectivity ratio amounted to 1. For the same molecule, in data set [2] (Influenza A virus, pdm09, MDCK), the CC50 was found to be 37.3 µM.

With `CC1(C)[C@@H](O[C@@H]2O[C@H](C(=O)N[C@@H](CSCc3ccccc3)C(=O)O)[C@@H](O)[C@H](O)[C@H]2O[C@@H]2O[C@H](C(=O)N[C@@H](CSCc3ccccc3)C(=O)O)[C@@H](O)[C@H](O)[C@H]2O)CC[C@]2(C)[C@H]3C(=O)C=C4[C@@H]5C[C@@](C)(C(=O)O)CC[C@]5(C)CC[C@@]4(C)[C@]3(C)CC[C@@H]12`, the selectivity ratio in data set [1] was 71. The CC50 in data set [2] (Influenza A virus, pdm09, MDCK) turned out to be 248 µM.

For the molecule `CC1(C)[C@@H](O[C@@H]2O[C@H](C(=O)N[C@@H](CCCCNC(=O)OCc3ccccc3)C(=O)O)[C@@H](O)[C@H](O)[C@H]2O[C@@H]2O[C@H](C(=O)N[C@@H](CCCCNC(=O)OCc3ccccc3)C(=O)O)[C@@H](O)[C@H](O)[C@H]2O)CC[C@]2(C)[C@H]3C(=O)C=C4[C@@H]5C[C@@](C)(C(=O)O)CC[C@]5(C)CC[C@@]4(C)[C@]3(C)CC[C@@H]12`, the selectivity ratio in data set [1] turned out to be 3. Moreover, in data set [2] (Influenza A virus, pdm09, MDCK), the CC50 was 155 µM.

Take `CC1(C)[C@@H](O[C@@H]2O[C@H](C(=O)N[C@@H]3O[C@H](CO)[C@@H](O)[C@H](O)[C@H]3O)[C@@H](O)[C@H](O)[C@H]2O[C@@H]2O[C@H](C(=O)N[C@@H]3O[C@H](CO)[C@@H](O)[C@H](O)[C@H]3O)[C@@H](O)[C@H](O)[C@H]2O)CC[C@]2(C)[C@H]3C(=O)C=C4[C@@H]5C[C@@](C)(C(=O)O)CC[C@]5(C)CC[C@@]4(C)[C@]3(C)CC[C@@H]12`: the selectivity ratio in data set [1] is 36. Moreover, the CC50 in data set [2] (Influenza A virus, pdm09, MDCK) was found to be 259 µM.

As to `COC(=O)C[C@H](NC(=O)[C@H]1O[C@@H](O[C@H]2[C@H](O[C@H]3CC[C@]4(C)[C@H]5C(=O)C=C6[C@H]7C[C@@](C)(C(=O)O)CC[C@]7(C)CC[C@@]6(C)[C@]5(C)CC[C@H]4C3(C)C)O[C@H](C(=O)N[C@@H](CC(=O)OC)C(=O)OC)[C@@H](O)[C@@H]2O)[C@H](O)[C@@H](O)[C@@H]1O)C(=O)OC`, the selectivity ratio in data set [1] turned out to be 4. Also, the CC50 in data set [2] (Influenza A virus, pdm09, MDCK) turned out to be 38 µM.

As to `COC(=O)C[C@H](NC(=O)[C@H]1O[C@@H](O[C@H]2[C@H](O[C@H]3CC[C@]4(C)[C@H]5C(=O)C=C6[C@H]7C[C@@](C)(C(=O)O)CC[C@]7(C)CC[C@@]6(C)[C@]5(C)CC[C@H]4C3(C)C)O[C@H](C(=O)N[C@@H](CC(=O)OC)C(=O)O)[C@@H](O)[C@@H]2O)[C@H](O)[C@@H](O)[C@@H]1O)C(=O)O`, the selectivity ratio in data set [1] turned out to be 12. The CC50 in data set [2] (Influenza A virus, pdm09, MDCK) worked out at 58.3 µM.

As to `COC(=O)[C@@]1(C)CC[C@]2(C)CC[C@]3(C)C(=CC(=O)[C@@H]4[C@@]5(C)CC[C@H](O[C@@H]6O[C@H](CO)[C@@H](O)[C@H](O)[C@H]6O[C@@H]6O[C@H](CO)[C@@H](O)[C@H](O)[C@H]6O)C(C)(C)[C@@H]5CC[C@]43C)[C@@H]2C1`, the selectivity ratio in data set [1] is 5. The CC50 in data set [2] (Influenza A virus, pdm09, MDCK) is 371 µM.

For `CC1(C)[C@@H](O[C@@H]2O[C@H](C(=O)O)[C@@H](O)[C@H](O)[C@H]2O[C@@H]2O[C@H](C(=O)O)[C@@H](O)[C@H](O)[C@H]2O)CC[C@]2(C)C3=CC=C4[C@@H]5C[C@@](C)(C(=O)O)CC[C@]5(C)CC[C@@]4(C)[C@]3(C)CC[C@@H]12`, the selectivity ratio in data set [1] was determined as 10. In data set [2] (Influenza A virus, pdm09, MDCK), the CC50 worked out at 21.4 µM.

Turning to `CC1(C)[C@@H](OC2O[C@H](C(=O)O)[C@@H](O)[C@H](O)[C@H]2O[C@@H]2O[C@H](C(=O)O)[C@@H](O)[C@H](O)[C@H]2O)CC[C@]2(C)[C@H]3C(=O)C=C4C5C[C@@](C)(C(=O)O)CC[C@]5(C)CC[C@@]4(C)[C@]3(C)CC[C@@H]12` (single isomer, unassigned) [GLYCYRRHIZIN], the “Selectivity Index” value in data set [1] turned out to be 3. Moreover, the EC50 in the data set with MDCK is 15.2 µM. Further, the CC50 in data set [2] is 47.5 µM.

`CC1(C)[C@@H](O[C@H]2O[C@H](C(=O)O)[C@@H](O)[C@H](O)[C@H]2O[C@@H]2O[C@H](C(=O)O)[C@@H](O)[C@H](O)[C@H]2O)CC[C@]2(C)[C@H]3C(=O)C=C4[C@@H]5C[C@@](C)(C(=O)O)CC[C@]5(C)CC[C@@]4(C)[C@]3(C)CC[C@@H]12` [GLYCYRRHIZIN]: in data set [1], the “Selectivity Index” value is reported as 1. In addition, the EC50 in the data set on MDCK worked out at 365 µM. The CC50 in data set [2] was found to be 365 µM.

As for `CC(N)C12CC3CC(CC(C3)C1)C2` (stereo not drawn) [RIMANTADINE], the selectivity ratio in data set [1] was determined as 5. The CC50 in data set [2] (Influenza A virus, pdm09, MDCK) stood at 334 µM.

As usually defined, the EC50 is the concentration needed to bring the measured effect to its halfway point.
